Assay results collected from several papers.
Lines come from different studies, so protocols differ.

CC(C)[C@]12O[C@H]1[C@@H]1O[C@]13[C@]1(O[C@H]1C[C@H]1C4=C(CC[C@@]13C)C(=O)OC4)[C@@H]2O
Cmax (SCID mouse; plasma; intravenous; 0.6 mg/kg): 1290 ng/mL

N=C(N)NCCC[C@H](NC(=O)[C@H](Cc1ccccc1)NC(=O)[C@H](CCC(N)=O)NC(=O)OCc1ccccc1)C(=O)c1nccs1
Cmax (female C57BL/6 mouse; plasma; intravenous; 5 mg/kg): 3460 ng/mL

Cc1[nH]c(C)c(S(=O)(=O)Nc2ccc(S(F)(F)(F)(F)F)cc2)c1C(=O)N1CCC(F)(F)C1
Cmax (mouse; plasma; intraperitoneal; 40 mg/kg): 31 µM

C[C@@H](O)[C@@H]1NC(=O)CNC(=O)[C@H](Cc2c[nH]cn2)NC(=O)[C@H](Cc2c[nH]c3ccccc23)NC(=O)[C@H](CC(N)=O)NC(=O)CNC(=O)C[C@@H](C(=O)N[C@@H](Cc2c[nH]c3ccccc23)C(=O)N[C@@H](Cc2ccccc2)C(=O)N[C@@H](Cc2ccccc2)C(=O)N[C@@H](CC(N)=O)C(=O)N[C@@H](Cc2ccc(O)cc2)C(=O)N[C@@H](Cc2ccc(O)cc2)C(=O)N[C@@H](Cc2c[nH]c3ccccc23)C(=O)O)NC(=O)[C@@H]2CCCN2C(=O)[C@H](CO)NC1=O
Cmax (mouse; plasma; intravenous; 3 mg/kg): 11400 ng/mL

O=C1CCC(N2Cc3c(ccc4c3OCC43CCN(Cc4ccccc4)CC3)C2=O)C(=O)N1 (centres unmarked)
Cmax (male CD-1 mouse; plasma; intravenous; 1 mg/kg): 299 ng/mL

COc1cc(C(=O)c2nc(-c3cccc4[nH]ccc34)c[nH]2)cc(OC)c1OC
Cmax (male CD-1 mouse; plasma; intraperitoneal; 15 mg/kg): 1870 ng/mL

CCOC(=O)c1c(NC(=O)CNC(C)C)sc2c1CCCCC2
Cmax (male mouse; brain; intraperitoneal; 100 mg/kg; single dose): 15800 ng/g

CC(C)=CCC[C@](C)(O[C@@H]1O[C@H](CO)[C@@H](O)[C@H](O)[C@H]1O)[C@H]1CC[C@]2(C)[C@@H]1[C@H](O)C[C@@H]1[C@@]3(C)CC[C@H](O)C(C)(C)[C@@H]3CC[C@]12C
Cmax (mouse; plasma; oral; 10 mg/kg): 107 ng/mL
